Publication PMC2854536 (Clinical cancer research : an official journal of the …, 2009)

Columns and labels:
[1] = test system: bFGF-induced angiogenesis; test: Matrigel plug assay; format: in vivo, nude mice; conditions: Matrigel plug with bFGF (Fig. 3C bottom)
CD95 = test: Immunohistochemistry of Matrigel plug vasculature, CD95; format: in vivo, nude mice; conditions: Matrigel plugs with bFGF (Fig. 6A)
[2] = test system: bFGF/VEGF-induced angiogenesis; test: Directed In Vivo Angiogenesis Assay; parameters: species or system nude mice
In short: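 Angioreactors filled with basement membrane extract holding bFGF/VEGF mix plus test peptide, or peptide alone, implanted subcutaneously in both flanks of nude mice, four per animal. PEDF 20 nM and 34-mer 100 nM served as controls. Recovered cells were FITC-lectin labelled and fluorescence read as relative EC invasion. Three independent experiments, normalised to negative control, averaged.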

endothelial cells = test: Cytotoxicity in a 4-hour assay; format: cell-based, Human; conditions: P14 at concentrations above 10 nM, data not shown
HMVEC cells = test: Endothelial cell apoptosis, TUNEL assay; format: cell-based, Human; conditions: overnight, 0.2% FBS, no bFGF, PEDF 10 nM, 34-mer 100 nM (Fig. 2C)
In short: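 Confluent HMVECs (passages 6–9) on coverslips were treated overnight with test peptide in MCDB131 with 0.2% FBS, with or without bFGF 20 ng/ml. PEDF 10 nM and 34-mer 100 nM were controls. TUNEL staining with propidium iodide counterstain. In 3–5 10X fields, TUNEL-positive and total PI-positive cells were counted to give % apoptotic cells.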

34-mer: PEDF anti-angiogenic N-terminal surface epitope, amino acid residues 24–57; parental peptide (SPPEEGSPDPDSTGALVEEEDPFFKVPVNKLAAA; UniProt P36955 24-57, looked up, fragment)
EC apoptosis by in situ TUNEL [1]: induced significant levels of EC apoptosis
CD95 staining of microvessels (CD95): majority of the microvessels stained positive

P14: PEDF-derived peptide, residues 43–57 of PEDF molecule, acetylated at the N-terminus and amidated at the C-terminus (Ac-EDPFFKVPVNKLAAA-NH2; UniProt P36955 43-57, looked up, fragment)
angiogenic activity of the peptide alone ([2]; DIVAA, without bFGF/VEGF, P<0.05): pro-angiogenic
cytotoxicity (endothelial cells): slightly cytotoxic

P23: PEDF-derived peptide, residues 34–57, acetylated at the N-terminus and amidated at the C-terminus (Ac-DSTGALVEEEDPFFKVPVNKLAAA-NH2; UniProt P36955 34-57, looked up, fragment)
cytotoxicity (endothelial cells): no cytotoxic activity

B1: PEDF: Pigment epithelial-derived factor, native protein, a potent angiogenesis inhibitor (protein, UniProt P36955 20-418, looked up)
Pigment epithelium-derived …: QNPASPPEEGSPDPDSTGALVEEEDPFFKVPVNKLAAAVSNFGYDLYRVRSSTSPTTNVLLSPLSVATALSALSLGAEQRTESIIHRALYYDLISSPDIHGTYKELLDTVTAPQKNLKSASRIVFEKKLRIKSSFVAPLEKSYGTRPRVLTGNPRLDLQEINNWVQAQMKGKLARSTKEIPDEISILLLGVAHFKGQWVTKFDSRKTSLEDFYLDEERTVRVPMMSDPKAVLRYGLDSDLSCKIAQLPLTGSMSIIFFLPLKVTQNLTLIEESLTSEFIHDIDRELKTVQAVLTVPKLKLSYEGEVTKSLQEMKLQSLFDSPDFSKITGKPIKLTQVEHRAGFEWNEDGAGTTPSPGLQPAHLTFPLDYHLNQPFIFVLRDTDTGALLFIGKILDPRGP
effect on stress-induced apoptosis in low serum (HMVEC cells): no effect
level of vascularization reached ([2]; DIVAA with bFGF/VEGF mix, P=0.006 (PEDF) and 0.01 (P18)): to the level of BME
